Screening results: PubChem, Johns Hopkins Ion Channel Center
TRPC4 PAM = positive allosteric modulators of TRPC4, primary screen, cell-based, mouse TRPC4beta, HEK293 mu-opioid, Fluo-4 calcium; DAMGO EC20, Fluo-4 Ca2+ flux; stronger effect = higher value; 310,000 compounds, 0.42% hits; Short transient receptor potential channel 4 (Mus musculus), Q9QUQ5; B-score at 10 µM;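 active = B-score of calcium response area above 5 SD of library B-scores, with initial fluorescence ratio within 5 SD of library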;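 note: B-score of integrated fluorescence ratio over time as area under calcium response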
Target sequence (Q9QUQ5 whole entry, looked up): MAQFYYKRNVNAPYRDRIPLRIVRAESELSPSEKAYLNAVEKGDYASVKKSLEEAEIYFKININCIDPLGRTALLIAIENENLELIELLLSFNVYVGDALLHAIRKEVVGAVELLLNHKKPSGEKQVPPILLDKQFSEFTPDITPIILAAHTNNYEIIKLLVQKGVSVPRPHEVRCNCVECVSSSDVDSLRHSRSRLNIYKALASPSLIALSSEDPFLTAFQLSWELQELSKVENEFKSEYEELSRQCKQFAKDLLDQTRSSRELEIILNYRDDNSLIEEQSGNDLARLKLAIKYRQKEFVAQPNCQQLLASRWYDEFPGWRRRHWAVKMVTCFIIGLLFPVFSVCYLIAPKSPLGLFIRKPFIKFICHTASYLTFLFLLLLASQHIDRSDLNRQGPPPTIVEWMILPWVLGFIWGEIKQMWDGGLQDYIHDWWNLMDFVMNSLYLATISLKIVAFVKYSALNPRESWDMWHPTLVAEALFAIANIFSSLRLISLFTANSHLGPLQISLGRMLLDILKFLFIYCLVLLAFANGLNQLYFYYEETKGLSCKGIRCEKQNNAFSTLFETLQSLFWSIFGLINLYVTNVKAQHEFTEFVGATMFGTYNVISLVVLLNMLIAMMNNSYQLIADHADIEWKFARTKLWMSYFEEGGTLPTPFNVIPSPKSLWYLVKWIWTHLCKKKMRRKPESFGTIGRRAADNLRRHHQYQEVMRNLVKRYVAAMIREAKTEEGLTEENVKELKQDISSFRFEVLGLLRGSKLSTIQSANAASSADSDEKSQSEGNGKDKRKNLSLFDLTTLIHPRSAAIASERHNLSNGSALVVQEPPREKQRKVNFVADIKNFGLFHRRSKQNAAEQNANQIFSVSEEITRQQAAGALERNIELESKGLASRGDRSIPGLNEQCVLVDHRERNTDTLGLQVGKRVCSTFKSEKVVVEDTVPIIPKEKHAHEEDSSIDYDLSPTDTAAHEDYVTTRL
TRPC4 agonist = activators of mouse TRPC4 channel, primary screen, Fluo4 calcium, HEK293 TRPC4beta/mu-opioid cells; Fluo4 calcium fluorescence; stronger effect = higher value; B-score at 10 µM; 310,000 compounds, 0.49% hits;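 active = B-score above 5 SD of library B-scores, and initial fluorescence ratio not above library mean plus 5 SD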;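 note: positive B-score marks a calcium rise read as TRPC4 activation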
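Assay system: HEK293 stable line with TRPC4beta plus mu-opioid receptor; schedule: 45 min room-temperature Fluo4 loading, 110 s read; technique: kinetic Fluo4 calcium fluorescence; evaluation: integrated baseline-normalised fluorescence ratio, converted to per-well B score; controls: buffer (low) and maximal DAMGO (high)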
TRPC4 inh = inhibitors of mouse TRPC4 channel, primary screen, Fluo4 calcium, HEK293 TRPC4beta/mu-opioid cells; Short transient receptor potential channel 4 (Mus musculus), Q9QUQ5; 300,000 compounds, 0.39% hits; B-score at 10 µM; DAMGO-evoked Fluo4 calcium flux; stronger effect = lower value;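 active = B-score over 3 SD under the library average, no early fluorescence shift, positive overall ratio signal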
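Material: HEK293 cells with stable TRPC4beta plus mu-opioid receptor expression; probe or stimulus: DAMGO in two steps, submaximal then maximal; technique: Fluo4 calcium fluorescence by kinetic imaging, 5 s 1 Hz baseline; measure: integrated fluorescence ratio relative to baseline, converted to per-well B score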
TRPC6 act = mouse TRPC6 channel activators, primary screen, cell-based, HEK293, membrane potential dye; AID 2550, 2010; HEK293-TRPC6 membrane potential dye fluorescence; stronger effect = higher value; 310,000 compounds, 0.13% hits; B-score at 10 µM; Short transient receptor potential channel 6 (Mus musculus), Q61143;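 active = B-score of the integrated fluorescence ratio above library mean plus 3 SD, and starting fluorescence ratio within library mean plus 5 SD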;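 note: higher score means more depolarization so channel activation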
TRPC6 inhibitor = mouse TRPC6 channel inhibitors, primary screen, cell-based, HEK293, membrane potential dye; ACh-evoked depolarization; stronger effect = lower value; B-score at 10 µM; 310,000 compounds, 1.1% hits;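 active = B-score under library mean minus 3 SD, initial fluorescence not abnormally high, positive integrated signal ratio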;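 note: B-score derived from integrated fluorescence ratio over the kinetic read; more negative B-score means stronger inhibition of depolarization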
TRPC4 sel inh 2 = second check of whether TRPC6 inhibitors also affect mouse TRPC4; HEK293 TRPC4/MOR, membrane potential dye fluorescence; channel activated by saturating DAMGO dose; shares compounds with TRPC6 inhibitor; inhibition, % at 10 µM; AID 2776; 920 compounds, 42% hits;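 active = compounds whose fluorescence signal differed from control wells by over 3 SD, either direction, in both duplicate plates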
TRPC4 spec = mouse TRPC4 modulation by TRPC6 hits, confirmation, selectivity assay for TRPC6 inhibitor project, cell-based, HEK293 TRPC4/mu-opioid, membrane potential dye; shares compounds with TRPC6 inhibitor; membrane potential fluorescence; activity change, negative = inhibition, % at 10 µM; 920 compounds, 61% hits;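 active = rise or fall in signal beyond 3 SD of buffer-only wells in both replicate plates, either sign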;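 note: integrated kinetic ratio of fluorescence range over baseline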
HEK293 MPD ctr 2-1 = nonspecific membrane potential effects, parental HEK293, confirmation, counter-screen for TRPC6 inhibitor project, cell-based, second counter screen. AID 2779, 2010. 920 compounds, 31% hits. shares compounds with TRPC6 inhibitor. signal change vs control, % at 10 µM. parental HEK293 membrane potential dye fluorescence; maximal acetylcholine challenge after compound addition;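 active = membrane potential signal moving either way by over 3 SD of the maximum-effect control, in both duplicate plates, meaning non-specific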
HEK293 MPD ctr-1 = membrane potential modulation in parental HEK293, confirmation, counter-screen for TRPC6 inhibitor project, cell-based. shares compounds with TRPC6 inhibitor. parental HEK293 membrane potential dye fluorescence. membrane potential signal change, % at 10 µM. 920 compounds, 60% hits;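 active = membrane potential signal shifting up or down by more than 3 SD of buffer-only wells, on both duplicate plates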
HEK293 MPD ctr-2 = parental HEK293 membrane potential modulation, confirmation, counter-screen for TRPC6 modulator project, cell-based. shares compounds with TRPC6 inhibitor. membrane potential dye fluorescence. membrane potential signal change, % at 10 µM. 2,400 compounds, 51% hits;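 active = membrane potential signal moves up or down beyond 5 SD from buffer-only wells, on both duplicate plates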
HEK293 MPD ctr 2-2 = second check of TRPC6 modulator effects in parental HEK293 cells; shares compounds with TRPC6 inhibitor; membrane potential dye fluorescence; after compound, maximal acetylcholine stimulation; inhibition, % at 10 µM; 2,400 compounds, 14% hits;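 active = membrane potential signal drops by more than 5 SD from the mean control signal, in both duplicate plates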;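 note: plate controls were acetylcholine ECmax control wells for no effect and buffer only wells for full effect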
TRPC4/MOR mod = TRPC4 modulation by TRPC6 hit compounds, confirmation, selectivity assay for TRPC6 modulator project, cell-based, HEK293 TRPC4/mu-opioid, membrane potential dye, mouse; 2,400 compounds, 69% hits; membrane potential fluorescence; shares compounds with TRPC6 inhibitor; percent change from control (negative = decrease, positive = increase), % at 10 µM;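 active = membrane potential signal moved up or down beyond 5 SD of buffer control wells, in both duplicate plates, actives on both sides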;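 note: plate controls were assay buffer wells for no effect and DAMGO maximal-effect wells for full effect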
TRPC4 ctr inh 2 = second check of whether TRPC6 modulators also affect mouse TRPC4 | shares compounds with TRPC6 inhibitor | HEK293 TRPC4/mu-opioid, membrane potential dye fluorescence; stimulated with maximal-effect DAMGO | inhibition, % at 10 µM | 2,400 compounds, 55% hits | AID 488928;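 active = drop in membrane potential signal beyond 5 SD of the control wells in both duplicate plates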;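 note: TRPC4 counter screen for TRPC6 hits run under conditions tuned for TRPC6 not TRPC4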
TRPC6 block conf = mouse TRPC6 channel inhibitors, confirmation, HEK293 cells, membrane potential dye, duplicate; AID 488960, 2010; shares compounds with TRPC6 inhibitor; 3,300 compounds, 43% hits; ACh-evoked depolarization; inhibition, % at 10 µM;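 active = fluorescence ratio falls more than 5 SD below the full-stimulation control mean, in both duplicate runs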;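 note: integrated fluorescence ratio of peak minus minimum over baseline after agonist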
TRPC6 act conf = mouse TRPC6 channel activators, confirmation, HEK293 cells, membrane potential dye, duplicate | shares compounds with TRPC6 inhibitor | HEK293-TRPC6 membrane potential dye fluorescence, FDSS | activation, % at 10 µM | 2,800 compounds, 11% hits;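 active = ratio signal rise beyond 5 SD above unstimulated control wells' mean, seen in both duplicate runs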;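 note: plate controls were buffer EC0 wells for no effect and acetylcholine ECmax response for full effect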
* = called active by the depositor; i = inactive; / = no result shown; + = active, no number. Sampled rows, rich in hits. Any-hit rate of the full collection: about 2.3%.

SMILES | TRPC4 PAM | TRPC4 agonist | TRPC4 inh | TRPC6 act | TRPC6 inhibitor | HEK293 MPD ctr-2 | HEK293 MPD ctr 2-2 | TRPC4/MOR mod | TRPC4 ctr inh 2 | TRPC6 block conf | TRPC6 act conf | others
CC1(C)c2[nH]c3ccccc3c2C[C@@H]2C(=O)N(Cc3ccccc3)C(=O)N21 | i | i | i | i | i | / | / | / | / | / | /
c1ccc(N2CCN(Cc3nc4ccccc4[nH]3)CC2)nc1 | i | i | i | i | i | / | / | / | / | / | /
CN1CCN(CCCN(Cc2cccs2)C(=S)Nc2ccc(Cl)cc2)CC1 | i | i | i | i | i | / | / | / | / | / | /
COc1ccc(S(=O)(=O)N2CCCCCC2)cc1NC(=O)Cc1ccccc1 | i | i | i | i | -8.9* | i | i | i | i | i | i
COCCCNc1nc2cc(OC)c(OC)cc2c2nc(-c3ccccc3)nn12 | i | i | i | i | i | / | / | / | / | / | /
O=c1[nH]c(-c2ccccc2)c(-c2ccccc2)nc1[N+](=O)[O-] | i | i | i | 12* | i | i | i | 16%* | i | i | 48%*
COC(=O)[C@]1(C)N[C@H](c2ccc(-c3ccccc3)cc2)[C@@H]2C(=O)N(C)C(=O)[C@@H]21 | i | i | i | i | i | / | / | / | / | / | /
N#CCCN(CCN1CCCC1)S(=O)(=O)c1ccc(-c2ccc([N+](=O)[O-])cc2)cc1 | i | i | i | i | -7.8* | / | / | / | / | 88%* | i | TRPC4 sel inh 2=32%*;TRPC4 spec=-27%*;HEK293 MPD ctr 2-1=30%*;HEK293 MPD ctr-1=-268%*
Cc1ccc(-c2nc(CN3CCCCC3)cc(CN3CCCCC3)c2O)cc1 | i | i | i | i | i | / | / | / | / | / | /
N#C/C(=C/c1ccc(N2CCOCC2)o1)C(=O)Nc1ccccc1 | i | i | i | 50* | i | + | + | 134%* | i | / | 322%*
CC(C)(C)NC(=O)C(c1ccc(F)cc1)N(Cc1ccco1)C(=O)CCC(=O)Nc1ccccn1 (centres undefined) | i | i | i | i | -6* | 354%* | i | 78%* | i | i | /
COc1ccc(-c2csc(NC(=O)CCCc3nc4ccccc4c(=O)[nH]3)n2)cc1OC | i | i | i | i | -5.2* | i | i | 14%* | i | i | /
CS(=O)(=O)N(CC(=O)N1CCOCC1)c1ccccc1Br | i | i | i | i | i | / | / | / | / | / | /
CCc1ccc(N=C2N=C(N)c3ccccc32)cc1 | i | i | i | i | -7.8* | / | / | / | / | 71%* | i | TRPC4 sel inh 2=28%*;TRPC4 spec=-21%*;HEK293 MPD ctr 2-1=i;HEK293 MPD ctr-1=-465%*
COc1cccc(OC)c1C(=O)NCCc1ccccc1 | i | i | i | i | i | / | / | / | / | / | /
CCOc1cc(/C=C(/C#N)C(=O)Nc2ccc(O)cc2)cc(Br)c1O | i | 43* | i | 28* | -9.7* | 831%* | 194%* | 114%* | 29%* | i | 177%*
CSc1nc2ccc(NC(=O)c3ccc(=O)n(C)n3)cc2s1 | i | i | i | i | -5.1* | i | i | i | i | i | i
O=C(N/N=C/c1cccnc1)c1ccc([N+](=O)[O-])cc1 | i | i | i | i | -5.3* | -196%* | i | -36%* | 30%* | i | i
CN(C)CCNc1nc2c(c(=O)[nH]c(=O)n2C)n1CC(O)COc1ccc(Cl)cc1 (centres undefined) | i | i | i | i | i | / | / | / | / | / | /
Cc1c(C)n(Cc2ccccc2)c2ncnc(NN)c12 | i | i | i | i | i | / | / | / | / | / | /
CC1(c2nnc(-c3cccc(Cl)c3)o2)CC(c2ccccc2Br)=NO1 (centres undefined) | i | i | i | i | i | / | / | / | / | / | /
Cc1cccc(C(=O)NCCCNC(=O)c2cccnc2)c1 | i | i | i | i | i | / | / | / | / | / | /
Cn1c(=O)c2c(O)c(C=Nc3ccc(F)cc3)c(=O)n(C)c2n(C)c1=O | i | i | i | i | -6.6* | -92%* | i | -14%* | i | i | i
Cc1cc(C)cc(-n2c(C)c3c(C)nnc(C)c3c2C)c1 | i | i | i | i | -7.6* | / | / | / | / | i | i | TRPC4 sel inh 2=54%*;TRPC4 spec=-19%*;HEK293 MPD ctr 2-1=i;HEK293 MPD ctr-1=-216%*
Cc1ccc(C)c(Nc2nc3ccccc3n3cnnc23)c1 | i | i | i | i | i | / | / | / | / | / | /
